Values joined by “and” are separate entries in the source; they are usually repeats but may differ in a detail not shown here. Identical values can stand only once. Like-named read-outs stand apart in the source and are kept apart here.
Experiments:
[1] = tested on: F344 BigBlue rats; test: Histological analysis of spleen, lung and liver; type: in vivo; conditions: animal 1 – 4
Outline: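 In both genders, frozen tissue sampled at PND75 sacrifice (4 weekly i.p. doses, 4 rats/group) was cut into four-micron sections. Sections were stained with hematoxylin/eosin and examined by light microscopy for histological anomalies in each animal.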

[2] = tested on: liver mRNA; test: Gene expression analysis of female liver RNA; type: in vivo, F344 BigBlue rats; conditions: for number of unique genes significantly changed: p < 0.0001 and fold change > 5 versus corn oil control, pooled RNA
[3] = ref Espandiari et al. 2004; cited from earlier work
[4] = Body weight gain during the study period; type: in vivo, F344 BigBlue rats; conditions: for effect on weight gain compared to control: either gender; for reduction of weight gain during the treatment period: versus control
[5] = tested on: F344 BigBlue rats; test: Organ weights normalized to body weight; type: in vivo; conditions: for impact on liver, lung and spleen weights: versus corn oil controls
Outline: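 Rats of both genders, 4/group, were given 4 weekly i.p. doses in corn oil and killed on PND75 by CO2 then cervical dislocation. Liver and other organs were excised and weighed, and weights were expressed as g per 100 g body weight. ANOVA used treatment, gender and their interaction.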

[6] = tested on: LacI gene; test: LacI gene sequencing, type of mutations; type: in vivo, F344 BigBlue rats; conditions: female liver; for Deletions, distinct mutations / Insertions, distinct mutations / Transitions, distinct mutations / Transversions, distinct mutations: number; for frameshift mutations (deletions and insertions), % of all mutations: solvent controls 18%
[7] = tested on: LacI gene; test: BigBlue lacI mutant and mutation frequency analysis, female liver; type: in vivo, F344 BigBlue rats; conditions: for Mutants per 10^6 plaques (mutant frequency): 4 weekly i.p. injections, sacrifice PND75; for Mutation Frequency (MF) ± SE (corrected) / Number of Mutations (corrected): after sequencing; for Number of Mutations (corrected): duplicates and non-mutants excluded
Outline: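 Female F344 BigBlue rats (lacI transgene), 4/group, got i.p. test compound, positive control or corn oil (5 ml/kg) weekly on PND 37, 44, 51, 58 and were killed on PND75. Genomic DNA from 50 mg central liver was lambda-packaged, infected into E. coli and plated in X-gal top agar overnight. Blue plaques were counted, with >100,000 pfu/animal. Mutant frequency = blue plaques/pfu, per 10^6 ± SE.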

[8] = tested on: F344 BigBlue rats; conditions: Male; animal 1 – 4; previously reported; ref Lehmann et al. 2007; Maddox et al. 2008; cited from earlier work
[9] = tested on: LacI; conditions: ref Lehmann et al. 2007, cited from earlier work; for frameshift mutations, % of mutations: male livers, control 19%
[10] = tested on: Sprague Dawley rat; conditions: female Sprague Dawley rats; ref http://ntp.niehs.nih.gov/; cited from earlier work
[11] = ref Li et al. 1997; cited from earlier work
[12] = versus corn oil control, up-regulated

Oc1ccc(-c2ccc(Cl)cc2)cc1 [4′-OH-PCB3]
Organ Pathology, LIVER ([1]; Female): rare acidophilic bodies, but 3 of 4 animals had patchy hepatocellular necrosis and chronic inflammation and 1: Rare acidophilic bodies with patchy hepatocellular necrosis and chronic inflammation. 2 + 3: Rare acidophilic bodies with patchy hepatocellular necrosis and chronic inflammation. 4: Scattered acidophilic bodies with dilated sinusoids.
Organ Pathology, LUNG ([1]; Female): 1: Minimal acute inflammation 2: Almost normal with focal perivascular lymphocytes. 3: No abnormality. 4: Patchy bronchopneumonia with early ARDS. Perivascular lymphocytes increased
Organ Pathology, SPLEEN ([1]; Female): 1 – 4: Reduced mantle
Organ Pathology, SPLEEN ([1]; Male): 1: No abnormality 2 + 3: Reduced mantle with focally increased neutrophils. 4: Reduced mantle with focally increased neutrophils with red pulp congestion.
number of unique genes significantly changed [2]: 157
cul1 (cullin 1) expression change ([2]; versus corn oil control, down): 36.3 fold
ei24 (etoposide induced 2.4 mRNA) expression change ([2]; versus corn oil control, down): 28.1 fold
cyp2b2 expression change ([2]; versus corn oil control, down-regulated): ~19 fold
aqp2 (aquaporin 2) expression change ([2]; versus corn oil control, up): 6.6 fold
bnip3l (BCL2/adenovirus E1B interacting protein 3-like) expression change ([2]; versus corn oil control, up): 5.8 fold
kdr (kinase insert domain protein receptor) expression change ([2]; versus corn oil control, up): 6.4 fold
sh3glb1 (SH3-domain GRB2-like endophilin B1) expression change ([2]; versus corn oil control, up): 6.3 fold
stat1 (signal transducer and activator of transcription 1) expression change ([2]; versus corn oil control, up): 10.6 fold
syvn1 (synovial apoptosis inhibitor 1) expression change ([2]; versus corn oil control, up): 26.7 fold
Cyp2j4 expression change [2, 12]: 8.8 fold
sult1b1 (sulfotransforase 1b1) expression change [2, 12]: ~7 fold
result in the modified Solt-Farber Initiation Protocol [3]: positive
Weight Gain (average ± StDev) ([4]; Female, control 80.7 ± 7.42): 85.3 ± 4.13 gram
Weight Gain (average ± StDev) ([4]; Male, control 159.7 ± 7.63): 129.6 ± 17.50 gram
effect on weight gain compared to control [4]: Neither PCB3 nor 4′-OH-PCB3 had a significant effect on weight gain in either gender
impact on liver, lung and spleen weights [5]: no statistically significant impact
Deletions, % of total [6]: 12%
Insertions, % of total [6]: 24%
Transitions, % of total [6]: 35%
Transversions, % of total [6]: 29%
Deletions, distinct mutations [6]: 2
Insertions, distinct mutations [6]: 4
Transitions, distinct mutations [6]: 6
Transversions, distinct mutations [6]: 5
frameshift mutations (deletions and insertions), % of all mutations [6]: 36%
significance of the increase in mutation frequency compared to control [7]: neither PCB3 (p=0.429) nor 4′-OH-PCB3 (p=0.581) increased the mutation frequency significantly
Mutants per 10^6 plaques (mutant frequency) [7]: 27.3 per 10^6 plaques
Mutation Frequency (MF) ± SE (corrected) [7]: 27.2 ± 6.6 per 10^6 pfu
Number of Mutations (corrected) [7]: 19
Organ Pathology, LIVER [8]: all four male 4′-OH-PCB3 livers showed dilated sinosoids and 1: dilated sinusoids, rare acidophil body. No obvious inflammation. 2, 3, and 4: dilated sinusoids,. Focal lymphocyte cluster with rare acidophil body. Minimal portal tract inflammation.
Organ Pathology, LUNG [8]: 1 + 2: No abnormality. 3 + 4: Minimal perivascular lymphocytes.
frameshift mutations, % of mutations [9]: 22%

Clc1ccc(-c2cc(Cl)c(Cl)c(Cl)c2)cc1Cl [PCB 126, 3,3′,4,4′,5-pentachlorobiphenyl]
carcinogenicity in chronic carcinogenicity studies [10]: clear evidence

Cc1ccc2cc3c(ccc4ccccc43)c3c2c1CC3 [3-MC, 3-Methylcholanthrene, reference compound]
Organ Pathology, LIVER ([1]; Female): only scattered foci of necrosis, prominent Kupffer cells and focal perilobular lymphocytes in two of the four animals
Organ Pathology, LUNG ([1]; Female): 1: Bronchopneumonia with what looks like early ARDS. Pulmonary edema 2: Bronchopneumonia with what looks like early ARDS more so than #1. Pulmonary edema. 3: Focal acute inflammation with increased intra-alveolar macrophages 4: No abnormality.
Organ Pathology, SPLEEN ([1]; Female): No abnormality
Organ Pathology, SPLEEN ([1]; Male): No abnormality
persistence in the liver [11]: 2 weeks
number of unique genes significantly changed [2]: Seventyfive
calca (calcitonin/calcitonin-related polypeptide a) expression ([2]; versus corn oil control): up regulated
csda (cold shock domain protein A) expression ([2]; versus corn oil control): up regulated
trib3 (tribbles homolog 3) expression ([2]; versus corn oil control): up regulated
CYP1A2 gene expression increase ([2]; versus corn oil control, up): 58 fold
UGT1A2 gene expression increase ([2]; versus corn oil control, up): 13 fold
akr7a3 (aldo-keto reductases 7a3) expression change ([2]; versus corn oil control, up): 16 fold
bcl10 (B-cell CLL/lymphoma 10) expression change ([2]; versus corn oil control, up): 16.3 fold
ephx1 (epoxide hydrolase 1) expression change ([2]; versus corn oil control, up): 9.9 fold
gdnf (glial cell derived neurotrophic factor) expression change ([2]; versus corn oil control, up): 6.0 fold
glrx1 (glutaredoxin 1) expression change ([2]; versus corn oil control, up): 10.2 fold
hmox1 (heme oxygenase 1) expression change ([2]; versus corn oil control, up): 16.3 fold
mgst2 (microsomal glutathione S-transferase 2) expression change ([2]; versus corn oil control, up): 7.9 fold
ptgs1 (prostaglandin-endoperoxide synthase 1) expression change ([2]; versus corn oil control, up): 27.8 fold
smarcb1 expression change ([2]; versus corn oil control, up): 8.5 fold
Weight Gain (average ± StDev) ([4]; Female, control 80.7 ± 7.42): 61.8 ± 7.78 ^# gram
Weight Gain (average ± StDev) ([4]; Male, control 159.7 ± 7.63): 90.4 ± 25.6 gram
reduction of weight gain during the treatment period ([4]; females): 23%
reduction of weight gain during the treatment period ([4]; males): 43%
increase in liver mass compared to corn oil controls ([5]; female rats): over 30%
increase in lung mass compared to corn oil controls ([5]; female rats): over 30%
increase in spleen mass compared to corn oil controls ([5]; female rats): over 30%
liver weight relative to body weight compared to corn oil treated rats ([5]; female rats): nearly doubled in weight per grams of body weight
relative lung weight ([5]; female rats): more than doubling of the relative lung weight
spleen, thymus and adrenal gland weights relative to controls ([5]; females): increased spleen weights and decreased the thymus and adrenal gland weights
Deletions, % of total [6]: 18%
Insertions, % of total [6]: 14%
Total Mutations [6]: 28
Transitions, % of total [6]: 32%
Transversions, % of total [6]: 36%
frameshift mutations (deletions and insertions) observed, number ([6]; expected 5 from solvent control proportions): 9
Deletions, distinct mutations [6]: 5
Insertions, distinct mutations [6]: 4
Transitions, distinct mutations [6]: 9
Transversions, distinct mutations [6]: 10
frameshift mutations (deletions and insertions), % of all mutations [6]: 32%
significance of the increase in mutation frequency compared to control [7]: failed marginally to reach statistical significance
Mutants per 10^6 plaques (mutant frequency) [7]: 48.4 per 10^6 plaques
Mutation Frequency (MF) ± SE (corrected) [7]: 43.5 per 10^6 pfu and 43.5 ± 14.8 per 10^6 pfu
Number of Mutations (corrected) [7]: 28
Organ Pathology, LIVER [8]: centrilobular necrosis, in some cases severe, was the dominat finding
Organ Pathology, LUNG [8]: 1: No abnormality 2 + 3: Focal perivascular lymphocytes. 4: Focal perivascular lymphocytes with increased intra-alveolar macrophages.
frameshift mutations, % of mutations [9]: 27%
increase in mutation frequency ([9]; male rodents, liver): about 5 fold

Clc1ccc(-c2cc(Cl)c(Cl)cc2Cl)cc1Cl [PCB 118, 2,3′,4,4′,5-pentachloro-biphenyl]
carcinogenicity in chronic carcinogenicity studies [10]: clear evidence

Clc1ccc(-c2ccccc2)cc1 [PCB3, 4-chlorobiphenyl]
Organ Pathology, LIVER ([1]; Female): all female PCB3 livers had acidophilic bodies and two animals also showed patchy hepatocellular necrosis and 1 + 2: Scattered acidophilic bodies 3: Centrilobular acidophilic bodies and patchy hepatocellular necrosis. 4: Centrilobular acidophilic bodies and patchy hepatocellular necrosis.
Organ Pathology, LUNG ([1]; Female): 1: Focal acute inflammation 2: Minimal acute inflammation with areas of atelectasis 3: Minimal acute inflammation 4: Patchy bronchopneumonia with early ARDS. Perivascular lymphocytes increased.
Organ Pathology, SPLEEN ([1]; Female): No abnormality
Organ Pathology, SPLEEN ([1]; Male): No abnormality
number of unique genes significantly changed [2]: 86
CYP mRNA in the liver ([2]; versus corn oil control): No CYP mRNA increase
Jun expression change ([2]; versus corn oil control, up): 55.9 fold
avpr1a (arginine vasopressin receptor 1A) expression change ([2]; versus corn oil control, up): 7.3 fold
cfdp1 (craniofacial development protein 1) expression change ([2]; versus corn oil control, up): 6.2 fold
cps1 (carbamoyl-phosphate synthetase 1) expression change ([2]; versus corn oil control, up): 6.7 fold
hmox1 (heme oxygenase 1) expression change ([2]; versus corn oil control, up): 5.8 fold
kdr (kinase insert domain protein receptor) expression change ([2]; versus corn oil control, up): 5.5 fold
lrrc59 (leucine rich repeat containing 59) expression change ([2]; versus corn oil control, up): 33.1 fold
mbd2 (Methyl-CpG-binding protein) expression change ([2]; versus corn oil control, up): 6.9 fold
mrpl23 (mitochondrial ribosomal protein L23) expression change ([2]; versus corn oil control, up): 223.3 fold
sult1b1 (sulfotransforase 1b1) expression change [2, 12]: ~7 fold
Weight Gain (average ± StDev) ([4]; Female, control 80.7 ± 7.42): 79.6 ± 4.51 gram
Weight Gain (average ± StDev) ([4]; Male, control 159.7 ± 7.63): 146.1 ± 7.99 gram
effect on weight gain compared to control [4]: Neither PCB3 nor 4′-OH-PCB3 had a significant effect on weight gain in either gender
impact on liver, lung and spleen weights [5]: no statistically significant impact
Deletions, % of total [6]: 7%
Insertions, % of total [6]: 20%
Total Mutations [6]: 15
Transitions, % of total [6]: 53%
Transversions, % of total [6]: 20%
Deletions, distinct mutations [6]: 1
Insertions, distinct mutations [6]: 3
Transitions, distinct mutations [6]: 8
Transversions, distinct mutations [6]: 3
significance of the increase in mutation frequency compared to control [7]: neither PCB3 (p=0.429) nor 4′-OH-PCB3 (p=0.581) increased the mutation frequency significantly
Mutants per 10^6 plaques (mutant frequency) [7]: 30.3 per 10^6 plaques
Mutation Frequency (MF) ± SE (corrected) [7]: 30.3 ± 17.9 per 10^6 pfu
Number of Mutations (corrected) [7]: 15

From paper PMC2949545 (Environment international, 2010)
